In ChEMBL document CHEMBL3616456, “Potential of aryl-urea-benzofuranylthiazoles hybrids as multitasking agents in Alzheimer's disease” (Eur J Med Chem, 2015):

How the values were obtained:
[1] = Antioxidant activity assessed as ABTS cation radical scavenging activity measured after 6 mins
[2] = Selectivity index, ratio of IC50 for horse serum butyrylcholinesterase to IC50 for electric eel acetylcholinesterase
Acetylcholinesterase = Acetylcholinesterase (Electrophorus electricus, UniProt O42275); assay: Inhibition of electric eel acetylcholinesterase using acetylthiocholine iodide as substrate preincubated for 15 mins followed by substrate addition by Ellman's method
Chain of Acetylcholinesterase (O42275 whole entry): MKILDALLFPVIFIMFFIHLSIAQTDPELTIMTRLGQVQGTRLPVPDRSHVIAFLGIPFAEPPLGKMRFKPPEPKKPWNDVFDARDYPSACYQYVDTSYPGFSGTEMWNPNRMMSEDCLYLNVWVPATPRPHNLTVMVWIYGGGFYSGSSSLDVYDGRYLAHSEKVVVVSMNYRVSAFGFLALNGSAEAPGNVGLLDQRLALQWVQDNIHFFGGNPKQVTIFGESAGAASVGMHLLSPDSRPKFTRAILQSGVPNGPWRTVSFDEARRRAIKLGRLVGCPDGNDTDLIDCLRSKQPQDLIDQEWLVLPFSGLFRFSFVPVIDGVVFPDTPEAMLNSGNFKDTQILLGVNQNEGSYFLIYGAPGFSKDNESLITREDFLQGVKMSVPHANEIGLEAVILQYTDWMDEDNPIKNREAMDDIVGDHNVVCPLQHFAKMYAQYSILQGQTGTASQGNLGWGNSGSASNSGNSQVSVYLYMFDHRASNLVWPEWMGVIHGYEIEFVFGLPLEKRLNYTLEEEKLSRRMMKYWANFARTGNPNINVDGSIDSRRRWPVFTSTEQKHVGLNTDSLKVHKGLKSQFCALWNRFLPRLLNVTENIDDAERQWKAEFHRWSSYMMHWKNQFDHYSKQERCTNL

Cholinesterase = Cholinesterase (Equus caballus, UniProt P81908); assay: Inhibition of horse serum butyrylcholinesterase using butyrylthiocholine iodide as substrate preincubated for 15 mins followed by substrate addition by Ellman's method
Chain of Cholinesterase (P81908 whole entry): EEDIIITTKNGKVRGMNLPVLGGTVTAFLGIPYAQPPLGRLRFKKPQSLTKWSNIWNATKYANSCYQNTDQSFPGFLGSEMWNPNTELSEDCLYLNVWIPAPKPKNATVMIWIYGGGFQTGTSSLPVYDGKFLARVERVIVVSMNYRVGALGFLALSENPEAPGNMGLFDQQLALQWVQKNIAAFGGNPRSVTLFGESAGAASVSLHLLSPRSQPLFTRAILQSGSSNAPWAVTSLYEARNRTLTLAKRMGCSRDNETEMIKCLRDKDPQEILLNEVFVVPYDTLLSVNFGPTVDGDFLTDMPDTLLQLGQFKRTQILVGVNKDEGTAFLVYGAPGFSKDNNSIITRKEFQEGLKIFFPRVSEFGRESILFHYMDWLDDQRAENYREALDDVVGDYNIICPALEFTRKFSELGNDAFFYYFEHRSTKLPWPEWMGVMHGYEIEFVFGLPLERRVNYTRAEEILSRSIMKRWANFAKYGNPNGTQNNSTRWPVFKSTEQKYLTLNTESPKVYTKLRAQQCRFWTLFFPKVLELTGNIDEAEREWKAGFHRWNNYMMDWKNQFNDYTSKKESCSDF
In short: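 Enzyme in 100 mM phosphate buffer pH 8.0 with sample (n-propanol as solvent and control) preincubated 15 min at 25°C. Reaction started with butyrylthiocholine iodide (0.79 mM solution) plus DTNB. Thiolate-DTNB yellow product followed at 412 nm. IC50 taken from inhibition (%) curves at five concentrations: 12.5, 25, 50, 100 and 200 µM.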

[3] = Antioxidant activity assessed as cupric reducing antioxidant capacity measured after 1 hr; assay type: physicochemical
[4] = biological target: Cholinesterase (Equus caballus) (UniProt P81908); assay: Potency index, ratio of galanthamine IC50 to compound IC50 for horse serum butyrylcholinesterase
Chain of Cholinesterase (Equus caballus) (P81908 whole entry): as above

[5] = biological target: Cholinesterase (Equus caballus) (UniProt P81908); assay: Potency index, ratio of donepezil IC50 to compound IC50 for horse serum butyrylcholinesterase

| SMILES | IC50 ([1]; ABTS cation radical) [µM] | Ratio IC50 [2] | IC50 (Acetylcholinesterase) [µM] | IC50 (Cholinesterase) [µM] | A0.5 [3] [µM] | Ratio IC50 [4] | Ratio IC50 [5] | IC50 [1] [µM] |
| --- | --- | --- | --- | --- | --- | --- | --- | --- |
| O=C(Nc1cccc(Cl)c1)Nc1nc(-c2cc3ccccc3o2)cs1 | 14.1 | 2.22 | 9.67 | 21.5 | > 200 |  |  |  |
| O=C(Nc1ccc([N+](=O)[O-])cc1)Nc1nc(-c2cc3cc(Br)ccc3o2)cs1 | > 200 | 0.65 | 4.78 | 3.12 | 120.74 |  |  |  |
| O=C(Nc1ccc(F)cc1)Nc1nc(-c2cc3cc([N+](=O)[O-])ccc3o2)cs1 | 123 | 1.16 | 41.1 | 47.6 | > 200 |  |  |  |
| O=C(Nc1ccc(Cl)cc1)Nc1nc(-c2cc3ccccc3o2)cs1 | 11.2 | 0.91 | 42.6 | 38.6 | > 200 |  |  |  |
| O=C(Nc1ccc(I)cc1)Nc1nc(-c2cc3cc([N+](=O)[O-])ccc3o2)cs1 | 62.4 | 0.37 | 5.53 | 2.03 | > 200 | 8.5 | 2.3 |  |
| O=C(Nc1ccc(Cl)cc1)Nc1nc(-c2cc3cc([N+](=O)[O-])ccc3o2)cs1 | 117 | 0.87 | 30.6 | 26.6 | > 200 |  |  |  |
| O=C(Nc1cccc(F)c1)Nc1nc(-c2cc3cc(Br)ccc3o2)cs1 | > 200 | 1.37 | 29.4 | 40.2 | > 200 |  |  |  |
| O=C(Nc1cccc(F)c1)Nc1nc(-c2cc3ccccc3o2)cs1 | 4.52 | 0.37 | 49 | 18 | 126.52 |  |  |  |
| O=C(Nc1ccccc1)Nc1nc(-c2cc3cc(Br)ccc3o2)cs1 | > 200 | 1.5 | 23.3 | 35 | > 200 |  |  |  |
| O=C(Nc1ccc(I)cc1)Nc1nc(-c2cc3ccccc3o2)cs1 | 62 | 1.93 | 21.4 | 41.3 | 133 |  |  |  |
| O=C(Nc1ccc(Br)cc1)Nc1nc(-c2cc3ccccc3o2)cs1 | > 200 | 1.68 | 32.8 | 55.2 | > 200 |  |  |  |
| O=C(Nc1ccc(F)cc1)Nc1nc(-c2cc3cc(Br)ccc3o2)cs1 | > 200 | 1.81 | 35.6 | 64.3 | 146.78 |  |  |  |
| O=C(Nc1cccc(Cl)c1)Nc1nc(-c2cc3cc(Br)ccc3o2)cs1 | > 200 | 3.32 | 7.93 | 26.3 | > 200 |  |  |  |
| O=C(Nc1cccc([N+](=O)[O-])c1)Nc1nc(-c2cc3cc(Br)ccc3o2)cs1 | 159 | 4.53 | 17.4 | 79 | > 200 |  |  |  |
| O=C(Nc1ccc(Br)cc1)Nc1nc(-c2cc3cc(Br)ccc3o2)cs1 | > 200 | 3 | 11.9 | 35.8 | > 200 |  |  |  |
| O=C(Nc1ccc(Cl)c(Cl)c1)Nc1nc(-c2cc3ccccc3o2)cs1 | > 200 | 1.45 | 52 | 75.6 | > 200 |  |  |  |
| COc1ccc(NC(=O)Nc2nc(-c3cc4ccccc4o3)cs2)cc1 | 17.4 | 1.42 | 52.5 | 74.3 | 146.34 |  |  |  |
| COc1ccc(NC(=O)Nc2nc(-c3cc4cc([N+](=O)[O-])ccc4o3)cs2)cc1 | 121 | 1.44 | 34.1 | 49.2 | > 200 |  |  |  |
| O=C(Nc1nc(-c2cc3cc(Br)ccc3o2)cs1)Nc1ccccc1F | > 200 | 2.4 | 3.85 | 9.25 | > 200 |  |  |  |
| O=C(Nc1ccc([N+](=O)[O-])cc1)Nc1nc(-c2cc3ccccc3o2)cs1 | 19.3 | 0.66 | 5.23 | 3.44 | > 200 |  |  |  |

| SMILES | IC50 ([1]; ABTS cation radical) [µM] | Ratio IC50 [2] | IC50 (Acetylcholinesterase) [µM] | IC50 (Cholinesterase) [µM] | A0.5 [3] [µM] | Ratio IC50 [4] | Ratio IC50 [5] | IC50 [1] [µM] |
| --- | --- | --- | --- | --- | --- | --- | --- | --- |
| O=C(Nc1nc(-c2cc3cc(Br)ccc3o2)cs1)Nc1ccccc1[N+](=O)[O-] | 166 | 0.58 | 8.82 | 5.12 | 122.22 |  |  |  |
| O=C(Nc1ccc(F)cc1)Nc1nc(-c2cc3ccccc3o2)cs1 | 1.13 | 0.14 | 55 | 7.45 | 110.31 |  |  |  |
| Cc1ccc(NC(=O)Nc2nc(-c3cc4ccccc4o3)cs2)cc1 | 0.5 | 5.41 | 10.4 | 56.3 | 192.91 |  |  |  |
| O=C(Nc1nc(-c2cc3ccccc3o2)cs1)Nc1ccccc1F | 2.63 | 1.35 | 30.9 | 41.7 | 102.43 |  |  |  |
| O=C(Nc1ccc(I)cc1)Nc1nc(-c2cc3cc(Br)ccc3o2)cs1 | > 200 | 6.8 | 6.42 | 43.6 | > 200 |  |  |  |
| O=C(Nc1nc(-c2cc3ccccc3o2)cs1)Nc1ccccc1[N+](=O)[O-] | 20.3 | 1.91 | 41.9 | 79.9 | 100.33 |  |  |  |
| Cc1ccc(NC(=O)Nc2nc(-c3cc4cc(Br)ccc4o3)cs2)cc1 | > 200 | 0.17 | 32.5 | 5.65 | > 200 |  |  |  |
| O=C(Nc1ccccc1)Nc1nc(-c2cc3cc([N+](=O)[O-])ccc3o2)cs1 | 183 | 0.51 | 4.42 | 2.26 | > 200 |  |  |  |
| O=c1c(O)c(-c2ccc(O)c(O)c2)oc2cc(O)cc(O)c12 [QUERCETIN] | 1.18 |  |  |  | 1.45 |  |  |  |
| COc1cccc(NC(=O)Nc2nc(-c3cc4ccccc4o3)cs2)c1 | 0.2 | 1.22 | 48.9 | 59.6 | 104.46 |  |  |  |
| COc1ccccc1NC(=O)Nc1nc(-c2cc3ccccc3o2)cs1 | 47.4 | 1.33 | 61 | 81.3 | > 200 |  |  |  |
| COc1ccccc1NC(=O)Nc1nc(-c2cc3cc(Br)ccc3o2)cs1 | 77.2 | 1.95 | 78.8 | 154 | 92.68 |  |  |  |
| O=C(Nc1ccccc1)Nc1nc(-c2cc3ccccc3o2)cs1 | 28.2 | 0.86 | 24.7 | 21.3 | 132 |  |  |  |
| COc1ccc(NC(=O)Nc2nc(-c3cc4cc(Br)ccc4o3)cs2)cc1 | > 200 | 0.95 | 32.8 | 31 | > 200 |  |  |  |
| COc1cccc(NC(=O)Nc2nc(-c3cc4cc(Br)ccc4o3)cs2)c1 | > 200 | 0.47 | 29.4 | 13.9 | > 200 |  |  |  |
| O=C(Nc1ccc([N+](=O)[O-])cc1)Nc1nc(-c2cc3cc([N+](=O)[O-])ccc3o2)cs1 | 100 | 1.02 | 25.2 | 25.6 | > 200 |  |  |  |
| O=C(Nc1ccc(Br)cc1)Nc1nc(-c2cc3cc([N+](=O)[O-])ccc3o2)cs1 | 194 | 1.22 | 28.2 | 34.5 | > 200 |  |  |  |
| O=C(Nc1cccc([N+](=O)[O-])c1)Nc1nc(-c2cc3ccccc3o2)cs1 |  | 0.65 | 41.2 | 26.8 | > 200 |  |  | 1.26 |
| O=C(Nc1ccc(Cl)cc1)Nc1nc(-c2cc3cc(Br)ccc3o2)cs1 | > 200 | 1.66 | 22.2 | 36.9 | > 200 |  |  |  |
